Legend:
Format in all cases: functional
[1] = Antioxidant activity assessed as DPPH free radical scavenging activity measured after 30 mins by spectrophotometry
Summary of the method: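 DPPH radical scavenging in ethanolic solution with a final DPPH concentration of 100 µM. Absorbance read at 517 nm. Percent inhibition = (A control − A test)/A control, where the control is DPPH without sample. The inhibition-versus-concentration plot gives EC50, the concentration giving a 50% drop in absorbance. Mean ± S.D. of three independent trials.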

[2] = tested on: Mycolicibacterium smegmatis; test: Antibacterial activity against Mycobacterium smegmatis MC2 155 ATCC 700084 measured after 72 hrs by serial dilution method
Staphylococcus aureus [3] = test: Antibacterial activity against methicillin-resistant Staphylococcus aureus ATCC 43300 measured after 24 hrs by serial dilution method
[4] = tested on: Mycolicibacterium smegmatis; test: Bactericidal activity against Mycobacterium smegmatis MC2 155 ATCC 700084 at 50 ug/ml measured after 6 hrs by serial dilution method relative to control
Summary of the method: (§1)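 Bacteria were exposed to test compound over a range of µg/ml concentrations. Viable bacteria were counted by colony forming unit (CFU) assay at set time points (6 h and 24 h for M. smegmatis and S. aureus strains), and untreated bacteria served as the control. Percentage of population killed was calculated relative to the untreated control. Values are means ± S.D of three independent trials.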

[5] = tested on: Mycolicibacterium smegmatis; test: Bactericidal activity against Mycobacterium smegmatis MC2 155 ATCC 700084 at 50 ug/ml measured after 24 hrs by serial dilution method relative to control; summary of the method: as §1
Pseudomonas aeruginosa [6] = test: Bactericidal activity against Pseudomonas aeruginosa PAO1 ATCC 15692 at >300 ug/ml measured after 1 and 3 hrs by serial dilution method relative to control
Staphylococcus aureus [7] = test: Bactericidal activity against methicillin-resistant Staphylococcus aureus ATCC 43300 at 50 ug/ml measured after 6 hrs by serial dilution method relative to control; summary of the method: as §1
Staphylococcus aureus [8] = test: Bactericidal activity against methicillin-resistant Staphylococcus aureus ATCC 43300 at >100 ug/ml measured after 6 and 24 hrs by serial dilution method relative to control; summary of the method: as §1
[9] = tested on: Mycolicibacterium smegmatis; test: Antibacterial activity against Mycobacterium smegmatis MC2 155 ATCC 700084 assessed as colony forming units at 1 ug/ml measured after 6 hrs by serial dilution method (reference value: 70 +/- 1.73 10^3CFU); summary of the method: as §1
[10] = tested on: Mycolicibacterium smegmatis; test: Antibacterial activity against Mycobacterium smegmatis MC2 155 ATCC 700084 assessed as colony forming units at 50 ug/ml measured after 6 hrs by serial dilution method (reference value: 70 +/- 1.73 10^3CFU); summary of the method: as §1
[11] = tested on: Mycolicibacterium smegmatis; test: Antibacterial activity against Mycobacterium smegmatis MC2 155 ATCC 700084 assessed as colony forming units at 200 ug/ml measured after 6 hrs by serial dilution method (reference value: 70 +/- 1.73 10^3CFU); summary of the method: as §1
[12] = tested on: Mycolicibacterium smegmatis; test: Antibacterial activity against Mycobacterium smegmatis MC2 155 ATCC 700084 assessed as colony forming units at 300 ug/ml measured after 6 hrs by serial dilution method (reference value: 70 +/- 1.73 10^3CFU); summary of the method: as §1
[13] = tested on: Mycolicibacterium smegmatis; test: Antibacterial activity against Mycobacterium smegmatis MC2 155 ATCC 700084 assessed as colony forming units at 500 ug/ml measured after 6 hrs by serial dilution method (reference value: 70 +/- 1.73 10^3CFU); summary of the method: as §1
[14] = tested on: Mycolicibacterium smegmatis; test: Antibacterial activity against Mycobacterium smegmatis MC2 155 ATCC 700084 assessed as colony forming units at 1 ug/ml measured after 24 hrs by serial dilution method (reference value: 84 +/- 4.35 10^3CFU); summary of the method: as §1
[15] = tested on: Mycolicibacterium smegmatis; test: Antibacterial activity against Mycobacterium smegmatis MC2 155 ATCC 700084 assessed as colony forming units at 10 ug/ml measured after 24 hrs by serial dilution method (reference value: 84 +/- 4.35 10^3CFU); summary of the method: as §1
[16] = tested on: Mycolicibacterium smegmatis; test: Antibacterial activity against Mycobacterium smegmatis MC2 155 ATCC 700084 assessed as colony forming units at 100 ug/ml measured after 24 hrs by serial dilution method (reference value: 84 +/- 4.35 10^3CFU); summary of the method: as §1
[17] = tested on: Mycolicibacterium smegmatis; test: Antibacterial activity against Mycobacterium smegmatis MC2 155 ATCC 700084 assessed as colony forming units at 500 ug/ml measured after 24 hrs by serial dilution method (reference value: 84 +/- 4.35 10^3CFU); summary of the method: as §1
Pseudomonas aeruginosa [18] = test: Antibacterial activity against Pseudomonas aeruginosa PAO1 ATCC 15692 assessed as colony forming units at 50 ug/ml measured after 1 hr by serial dilution method (reference value: 85.33 +/- 4.04 10^8CFU)
Pseudomonas aeruginosa [19] = test: Antibacterial activity against Pseudomonas aeruginosa PAO1 ATCC 15692 assessed as colony forming units at 200 ug/ml measured after 1 hr by serial dilution method (reference value: 85.33 +/- 4.04 10^8CFU)
Pseudomonas aeruginosa [20] = test: Antibacterial activity against Pseudomonas aeruginosa PAO1 ATCC 15692 assessed as colony forming units at 300 ug/ml measured after 1 hr by serial dilution method (reference value: 85.33 +/- 4.04 10^8CFU)
Pseudomonas aeruginosa [21] = test: Antibacterial activity against Pseudomonas aeruginosa PAO1 ATCC 15692 assessed as colony forming units at 500 ug/ml measured after 1 hr by serial dilution method (reference value: 85.33 +/- 4.04 10^8CFU)
Pseudomonas aeruginosa [22] = test: Antibacterial activity against Pseudomonas aeruginosa PAO1 ATCC 15692 assessed as colony forming units at 500 ug/ml measured after 3 hr by serial dilution method (reference value: 141.66 +/- 7.5 10^8CFU)
Staphylococcus aureus [23] = test: Antibacterial activity against Staphylococcus aureus ATCC 25923 assessed as colony forming units at 10 ug/ml measured after 6 hrs by serial dilution method (reference value: 65.66 +/- 3.51 10^6CFU)
Staphylococcus aureus [24] = test: Antibacterial activity against Staphylococcus aureus ATCC 25923 assessed as colony forming units at 100 ug/ml measured after 24 hrs by serial dilution method (reference value: 77.66 +/- 5.13 10^6CFU)
Staphylococcus aureus [25] = test: Antibacterial activity against Staphylococcus aureus ATCC 25923 assessed as colony forming units at 500 ug/ml measured after 24 hrs by serial dilution method (reference value: 77.66 +/- 5.13 10^6CFU)
Staphylococcus aureus [26] = test: Antibacterial activity against methicillin-resistant Staphylococcus aureus ATCC 43300 assessed as colony forming units at 10 ug/ml measured after 6 hrs by serial dilution method (reference value: 64.33 +/- 3.51 10^6CFU); summary of the method: as §1
Staphylococcus aureus [27] = test: Antibacterial activity against methicillin-resistant Staphylococcus aureus ATCC 43300 assessed as colony forming units at 50 ug/ml measured after 6 hrs by serial dilution method (reference value: 64.33 +/- 3.51 10^6CFU); summary of the method: as §1
Staphylococcus aureus [28] = test: Antibacterial activity against methicillin-resistant Staphylococcus aureus ATCC 43300 assessed as colony forming units at 100 ug/ml measured after 6 hrs by serial dilution method (reference value: 64.33 +/- 3.51 10^6CFU); summary of the method: as §1
Staphylococcus aureus [29] = test: Antibacterial activity against methicillin-resistant Staphylococcus aureus ATCC 43300 assessed as colony forming units at 50 ug/ml measured after 24 hrs by serial dilution method (reference value: 74 +/- 2 10^6CFU); summary of the method: as §1

SMILES | EC50 [1] | Activity [2] | Activity (Staphylococcus aureus [3]) | Activity [4] | Activity [5] | Activity (Pseudomonas aeruginosa [6]) | Activity (Staphylococcus aureus [7]) | Activity (Staphylococcus aureus [8]) | Activity [9] | Activity [10] | Activity [11] | Activity [12] | Activity [13] | Activity [14] | Activity [15] | Activity [16] | Activity [17] | Activity (Pseudomonas aeruginosa [18]) | Activity (Pseudomonas aeruginosa [19]) | Activity (Pseudomonas aeruginosa [20]) | other results
O=C(/C=C/c1ccc(O)c(O)c1)Nc1ccccc1Nc1ccccc1 | 14.7 µM | Dose-dependent effect | Dose-dependent effect | 51.9% | 78.1% | 100% | 52.8% | 100% | 52.33 ×10³ CFU | 33.66 ×10³ CFU | 15 ×10³ CFU | 0 ×10³ CFU | 0 ×10³ CFU | 54 ×10³ CFU | 35.33 ×10³ CFU | 8 ×10³ CFU | 0 ×10³ CFU | 35 ×10⁸ CFU | 10.66 ×10⁸ CFU | 0 ×10⁸ CFU | Activity (Pseudomonas aeruginosa [21]): 0 ×10⁸ CFU; Activity (Pseudomonas aeruginosa [22]): 0 ×10⁸ CFU; Activity (Staphylococcus aureus [23]): 40 ×10⁶ CFU; Activity (Staphylococcus aureus [24]): 11.66 ×10⁶ CFU; Activity (Staphylococcus aureus [25]): 0 ×10⁶ CFU; Activity (Staphylococcus aureus [26]): 48 ×10⁶ CFU; Activity (Staphylococcus aureus [27]): 30.33 ×10⁶ CFU; Activity (Staphylococcus aureus [28]): 24.33 ×10⁶ CFU; Activity (Staphylococcus aureus [29]): 28.66 ×10⁶ CFU
Cc1ccc(O)c(NC(=O)/C=C/c2ccc(O)c(O)c2)c1 | 6.57 µM | Dose-dependent effect | Dose-dependent effect | 63.8% | 45.6% | 100% | 57.5% | 100% | 65.66 ×10³ CFU | 25.33 ×10³ CFU | 6.33 ×10³ CFU | 0 ×10³ CFU | 0 ×10³ CFU | 62.66 ×10³ CFU | 58 ×10³ CFU | 36.33 ×10³ CFU | 0 ×10³ CFU | 43 ×10⁸ CFU | 14 ×10⁸ CFU | 0 ×10⁸ CFU | Activity (Pseudomonas aeruginosa [21]): 0 ×10⁸ CFU; Activity (Pseudomonas aeruginosa [22]): 0 ×10⁸ CFU; Activity (Staphylococcus aureus [23]): 25.66 ×10⁶ CFU; Activity (Staphylococcus aureus [24]): 0 ×10⁶ CFU; Activity (Staphylococcus aureus [25]): 0 ×10⁶ CFU; Activity (Staphylococcus aureus [26]): 44.66 ×10⁶ CFU; Activity (Staphylococcus aureus [27]): 27.33 ×10⁶ CFU; Activity (Staphylococcus aureus [28]): 20.33 ×10⁶ CFU; Activity (Staphylococcus aureus [29]): 26 ×10⁶ CFU
